According to ChEMBL document CHEMBL1124567, “2,4-Diamino-5-benzylpyrimidines and analogues as antibacterial agents. 11. Quinolylmethyl analogues with basic substituents conveying specificity” (J Med Chem, 1989):
Converted amounts (≈) assume the structure as drawn.

What was measured:
[1] = tested on: Salmonella typhimurium; test: Comparative in vitro antibacterial activity of compound with trimethoprim against Salmonella Typhimurium S 8587; type: functional, Salmonella enterica subsp. enterica serovar Typhimurium; settings: Salmonella enterica
How it was run: (§1)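 Activity is expressed relative to trimethoprim as the reference, with values above 1 meaning lower activity than the reference. Dilutions were threefold (1:3), and a difference of ± one dilution was not treated as significant.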

[2] = tested on: Vibrio cholerae; test: Comparative in vitro antibacterial activity of compound with trimethoprim against Vibrio cholerae ATCC 14035; type: functional
How it was run: (§2)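 In vitro activity given as a ratio to trimethoprim, which is tested alongside; values above 1 mean lower activity than trimethoprim. Compounds were tested in serial 1:3 dilutions, and a difference of ±one dilution is treated as not significant.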

[3] = tested on: Pasteurella multocida; test: Comparative in vitro antibacterial activity of compound with trimethoprim against Pasteurella multocida ATCC 6587; type: functional; how it was run: as §1
[4] = tested on: Citrobacter freundii; test: Comparative in vitro antibacterial activity of compound with trimethoprim against Citrobacter freundii 2200/77; type: functional; how it was run: as §1
[5] = tested on: Serratia marcescens; test: Comparative in vitro antibacterial activity of compound with trimethoprim against Serratia marcescens CN2398; type: functional; how it was run: as §1
[6] = tested on: Klebsiella aerogenes; test: Comparative in vitro antibacterial activity of compound with trimethoprim against Enterobacter aerogenes 2200/86; type: functional; how it was run: as §1
[7] = tested on: Mycolicibacterium smegmatis; test: Comparative in vitro antibacterial activity of compound with trimethoprim against Mycobacterium smegmatis S 3254; type: functional; how it was run: as §1
[8] = tested on: Streptococcus agalactiae; test: Comparative in vitro antibacterial activity of compound with trimethoprim against Streptococcus agalactiae CN1143; type: functional; how it was run: as §1
[9] = tested on: Bordetella bronchiseptica; test: Comparative in vitro antibacterial activity of compound with trimethoprim against Bordetella bronchiseptica CN385; type: functional; how it was run: as §1
[10] = tested on: Proteus vulgaris; test: Comparative in vitro antibacterial activity of compound with trimethoprim against Proteus vulgaris CN329; type: functional; how it was run: as §1
[11] = tested on: Escherichia coli; test: Comparative in vitro antibacterial activity of compound with trimethoprim against Escherichia coli CN314; type: functional; how it was run: as §1
[12] = target: T1, Dihydrofolate reductase (Rattus norvegicus, UniProt Q920D2); test: Inhibitory activity against Dihydrofolate reductase in rat liver; type: tissue-based; settings: read-out: I50
T1 sequence (Q920D2 whole entry): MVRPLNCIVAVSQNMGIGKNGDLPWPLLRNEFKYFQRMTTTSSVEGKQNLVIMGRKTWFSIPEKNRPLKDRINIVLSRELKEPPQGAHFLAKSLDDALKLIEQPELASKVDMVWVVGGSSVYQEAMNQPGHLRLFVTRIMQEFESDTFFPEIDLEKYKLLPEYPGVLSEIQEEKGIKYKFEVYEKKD

[13] = tested on: Proteus mirabilis; test: Comparative in vitro antibacterial activity of compound with trimethoprim against Proteus mirabilis S2409; type: functional; how it was run: as §1
[14] = tested on: Klebsiella pneumoniae; test: Comparative in vitro antibacterial activity of compound with trimethoprim against Klebsiella pneumoniae CN3632; type: functional; how it was run: as §1
[15] = tested on: Shigella flexneri; test: Comparative in vitro antibacterial activity of compound with trimethoprim against Shigella flexneri CN6007; type: functional; how it was run: as §1
[16] = Comparative in vitro antibacterial activity of compound with trimethoprim against Salmonella typhi CN512; type: functional, salmonella typhosa; how it was run: as §2
[17] = tested on: Streptococcus pyogenes; test: Comparative in vitro antibacterial activity of compound with trimethoprim against Streptococcus pyogenes CN10; type: functional; how it was run: as §1
[18] = tested on: Staphylococcus aureus; test: Comparative in vitro antibacterial activity of compound with trimethoprim against Staphylococcus aureus CN491; type: functional; how it was run: as §1
[19] = tested on: Enterococcus faecalis; test: Comparative in vitro antibacterial activity of compound with trimethoprim against Streptococcus faecalis CN478; type: functional; how it was run: as §1
[20] = Dissociation constant of compound at 25 degree C; type: physicochemical

SMILES | MIC [1] | MIC [2] | MIC [3] | MIC [4] | MIC [5] | MIC [6] | MIC [7] | MIC [8] | MIC [9] | MIC [10] | MIC [11] | IC50 [12] | MIC [13] | MIC [14] | MIC [15] | MIC [16] | MIC [17] | MIC [18] | MIC [19] | pKa [20]
COc1cc(C)c2cc(Cc3cnc(N)nc3N)cc(C)c2n1 | 30 µg/mL (≈ 97 µM) | 3 µg/mL (≈ 9.7 µM) | 10 µg/mL (≈ 32.3 µM) | 30 µg/mL (≈ 97 µM) | 10 µg/mL (≈ 32.3 µM) | 30 µg/mL (≈ 97 µM) | 3 µg/mL (≈ 9.7 µM) | 1 µg/mL (≈ 3.23 µM) | 100 µg/mL (≈ 323 µM) | 30 µg/mL (≈ 97 µM) | 10 µg/mL (≈ 32.3 µM) | 62 µM | 10 µg/mL (≈ 32.3 µM) | 10 µg/mL (≈ 32.3 µM) | 30 µg/mL (≈ 97 µM) | 10 µg/mL (≈ 32.3 µM) | 3 µg/mL (≈ 9.7 µM) | 1 µg/mL (≈ 3.23 µM) | 1 µg/mL (≈ 3.23 µM) | 
COc1cc(C)c2cc(Br)cc(C)c2n1 |  |  |  |  |  |  |  |  |  |  |  |  |  |  |  |  |  |  |  | 2.96
COc1cccc2cccnc12 |  |  |  |  |  |  |  |  |  |  |  |  |  |  |  |  |  |  |  | 4.99
Cc1cc(N(C)C)nc2c(C)cc(Cc3cnc(N)nc3N)cc12 | 10 µg/mL (≈ 31 µM) | 1 µg/mL (≈ 3.1 µM) | 3 µg/mL (≈ 9.3 µM) | 10 µg/mL (≈ 31 µM) | 10 µg/mL (≈ 31 µM) | 10 µg/mL (≈ 31 µM) | 3 µg/mL (≈ 9.3 µM) | 1 µg/mL (≈ 3.1 µM) | 30 µg/mL (≈ 93 µM) | 10 µg/mL (≈ 31 µM) | 10 µg/mL (≈ 31 µM) | 280 µM | 10 µg/mL (≈ 31 µM) | 3 µg/mL (≈ 9.3 µM) | 10 µg/mL (≈ 31 µM) | 3 µg/mL (≈ 9.3 µM) | 3 µg/mL (≈ 9.3 µM) | 1 µg/mL (≈ 3.1 µM) | 1 µg/mL (≈ 3.1 µM) | 
Cc1cc(N(C)C)nc2ccc(Cc3cnc(N)nc3N)cc12 | 10 µg/mL (≈ 32.4 µM) | 1 µg/mL (≈ 3.24 µM) | 1 µg/mL (≈ 3.24 µM) | 10 µg/mL (≈ 32.4 µM) | 3 µg/mL (≈ 9.73 µM) | 3 µg/mL (≈ 9.73 µM) | 1 µg/mL (≈ 3.24 µM) | 10 µg/mL (≈ 32.4 µM) | 10 µg/mL (≈ 32.4 µM) | 3 µg/mL (≈ 9.73 µM) | 3 µg/mL (≈ 9.73 µM) |  | 3 µg/mL (≈ 9.73 µM) | 10 µg/mL (≈ 32.4 µM) | 10 µg/mL (≈ 32.4 µM) | 10 µg/mL (≈ 32.4 µM) | 10 µg/mL (≈ 32.4 µM) | 3 µg/mL (≈ 9.73 µM) | 3 µg/mL (≈ 9.73 µM) | 
COc1ccc2ccccc2n1 |  |  |  |  |  |  |  |  |  |  |  |  |  |  |  |  |  |  |  | 3.16
COc1cc(C)c2ccc(Cc3cnc(N)nc3N)cc2n1 | 100 µg/mL (≈ 339 µM) | 3 µg/mL (≈ 10.2 µM) | 10 µg/mL (≈ 33.9 µM) | 100 µg/mL (≈ 339 µM) | > 100 µg/mL | 300 µg/mL (≈ 1020 µM) | 3 µg/mL (≈ 10.2 µM) | 3 µg/mL (≈ 10.2 µM) | > 100 µg/mL | 30 µg/mL (≈ 102 µM) | 300 µg/mL (≈ 1020 µM) | 4.5 µM | 30 µg/mL (≈ 102 µM) | 100 µg/mL (≈ 339 µM) | 300 µg/mL (≈ 1020 µM) | 1000 µg/mL (≈ 3390 µM) | 3 µg/mL (≈ 10.2 µM) | 10 µg/mL (≈ 33.9 µM) | 3 µg/mL (≈ 10.2 µM) | 
Cc1cc(N2CCOCC2)nc2cc(Cc3cnc(N)nc3N)ccc12 | 1000 µg/mL (≈ 2850 µM) | 10 µg/mL (≈ 28.5 µM) | 300 µg/mL (≈ 856 µM) | 100 µg/mL (≈ 285 µM) | > 10 µg/mL | 300 µg/mL (≈ 856 µM) | 3 µg/mL (≈ 8.56 µM) | 30 µg/mL (≈ 85.6 µM) | > 100 µg/mL | > 100 µg/mL | 300 µg/mL (≈ 856 µM) | 16 µM | > 30 µg/mL | 300 µg/mL (≈ 856 µM) | 1000 µg/mL (≈ 2850 µM) | 10000 µg/mL (≈ 28500 µM) | 10 µg/mL (≈ 28.5 µM) | 3 µg/mL (≈ 8.56 µM) | 3 µg/mL (≈ 8.56 µM) | 
Cc1cc(N2CCOCC2)nc2c(C)cc(Br)cc12 |  |  |  |  |  |  |  |  |  |  |  |  |  |  |  |  |  |  |  | 6.37
